This note sets out measurements from the RNAGym collection of RNA variant scans (doi:10.1126/science.aae0568).

This sample holds only a part of the variants without activity.

The labels stand for the following.
B1: tRNA (parent)
chain: GUUCCGUUGGCGUAAUGGUAACGCGUCUCCCUCCUAAGGAGAAGACUGCGGGUUCGAGUCCCGUACGGAACG

This data set covers variants of B1. Briefly: yeast fitness relative to wild type (ratio to wild type); higher = fitter; tRNA-Arg(CCU), competitive growth, 37 C, YPD. The procedure, abridged: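 The tRNA-Arg(CCU) gene variants were made by chemical synthesis with a 3% per-site mutation rate at 69 sites and inserted at the native genomic locus of Saccharomyces cerevisiae. After pooling, the strains were competed in YPD at 37°C for 24 hours in six parallel replicates. Gene amplicons from the start population and each end population were read by 100-nucleotide paired-end sequencing, and Darwinian fitness relative to wild type was taken from genotype frequency changes. Genotypes needed ≥ 100 starting reads, and estimates < 0.5 were set to 0.5.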
Take GGUCCGUUGGCGUAAUGGUAACGCGUCUCCCUCCUAAGGAGAAGACUGCGGGUCCGAGUCCGGUACGGAUCG [U2G U54C C62G A70U]: the yeast fitness is at most 0.5.

Turning to GGUCCGUUGGCGGAAUGGUAACGCGUCUCCCUCCUAAGGAGAAGACUGCGGGUUCGGGUCCCGUACGGAACG [U2G U13G A57G], the yeast fitness turned out to be 0.538.

For the variant GGUCCGUUGGCGUAAUGGUAACGCGUCACCCCCCUAAGGAGAAGACUGGGGAUUCGAGUCCCGUACGGAACG [U2G U28A U32C C49G G52A], the yeast fitness was at most 0.5.

In the case of GUACCGUUGGCGUUAUGGUAACGCGUCUCCCUCCUAGGGAGAAGACUGCGGGUUCGCGUCCCGUACGGAACG [U3A A14U A37G A57C], the yeast fitness is at most 0.5.

GUACCGUUGGCGUUAUGGUAACGCGUCUCCCUCCUAAGGAGAAGACUGCGGGUUCGAGUCCUGUACGGAACG [U3A A14U C62U]: the yeast fitness came out at 0.79.

Turning to GUACCGUUGGCGUGUUGGUAACGCGUCUCCCUCCUUAGCUGAAGACUGUGGGUUAGAGUCCCGUACGGAACG [U3A A14G A15U A36U G39C A40U C49U C55A], the yeast fitness is 0.612.

Consider GUACCGUUGGCGUGGUGGUUACGCGUCUCCCUCCUAGGGAAAAGACUGCGGGUUCGAGUCCCGUACGGAACG [U3A A14G A15G A20U A37G G41A], for which the yeast fitness came out at 0.525.

GGUCCGUUGGCGCAAUGGUAGCGCGUCUCCCUCCAAAGGAGAAGACUGCGGGUUUGAGUCCCGUGCGGAACG [U2G U13C A21G U35A C55U A65G]: the yeast fitness was at most 0.5.

Turning to GUACCGUUGGCGUCAUGGUAACGCGUCUCCCUCCUACGGAGAAGACUGCGGGUUCGAGUCCCGUACGGAACG [U3A A14C A37C], the yeast fitness is at most 0.5.

In the case of GGUCCGUUGGCGUAAUGGUAACGCGUCUCCCGCCUAAGGAGUAGACUGCGGGUUCGAGUCCCGUACGGAACG [U2G U32G A42U], the yeast fitness is at most 0.5.

Regarding GUACCGUUGGCGUACUGGUAACGCGUCUCCCUCCUAAGGAGAAGACUGCGGGUUCGAGUCCCGUAUGGAACG [U3A A15C C66U], the yeast fitness came to 0.659.

With GGUCCGCUGGCGUAAUGGUAACGCGUCUCCCUCCUAAGGAGAAGACUGCGGGUUCGAGUCCCGUACGGAACG [U2G U7C], the yeast fitness stood at 0.772.

On to GGUCCGUUGGCGUAACGGUAACGCGUUUCCCUCCCAAGGAGAAGACUGCGGGUUCGAGUCCCGUACGGAACG [U2G U16C C27U U35C], for which the yeast fitness was at most 0.5.

Regarding GUACCGUUGGCGUGAUGGUAACGCGUCUCCCUCCUAAGGAGAAGACUGCGGGUUCGACUCCCGUACGGAACG [U3A A14G G58C], the yeast fitness was found to be 0.753.

Take GGUCCGUUGGCGUAAUGGUAACGCGUCUCCCUCCUAAGGAGAAGACCGCGGGUUCGAGUCCCGUACGGAACG [U2G U47C]: the yeast fitness was determined as 0.992.

For the variant GGUCCGUUGGCGUAAUGGAAACGCGUCUCCCUCCUAAGGAGAAGACUGCGGGCUCGAGUCCCGUACAGAACG [U2G U19A U53C G67A], the yeast fitness came out at 0.563.

For the variant GGUCCGGUGGCGUAAUGGUAACGCGUCUCCCUCCUAAGGAGACGUCUGCGGGUUCGAGUACCGUACGGAACG [U2G U7G A43C A45U C60A], the yeast fitness is at most 0.5.

Turning to GGUCCGUUGGCGUAAUGGUAACGCGUCUCCCGCCUAAGGAGAAGACUGCGGGUUCGAGUCCCGUACGGAACG [U2G U32G], the yeast fitness is 0.68.

For GGUCCGUUGGCGUAAUGGUAACGCGUCUCCCCCCUAAGGAGAAGACUGCGGGUUCGAGUCCCGUACGGAACG [U2G U32C], the yeast fitness is 0.867.

On to GGUCCGUUGGCGGAACGGUAACGCGUCUCCCUCCUAAGGAGAAGACUGCGGGUUCGAGUCCCGUACGGAACG [U2G U13G U16C], for which the yeast fitness is at most 0.5.

On to GUACCGUUGGCGUGAUGGUAACCCGUCUCCCACCUAAGGAGAAGACUGCGGCUUCGAGUCCCGUACGGAACG [U3A A14G G23C U32A G52C], for which the yeast fitness is at most 0.5.

For GGUCCGGUGGCGUAAUGGUAACGCGUCUCCCUCCUAAGGAGAAGACUGCGGGUUCGAGUUACGUACCGAACG [U2G U7G C60U C61A G67C], the yeast fitness was at most 0.5.

Take GGUCCGUUGGCGUAAUGGUAACGCGCCUCCCUCCUAAGGAGAAGACUGUGGGUUAGAGUCCCGUACGGAACG [U2G U26C C49U C55A]: the yeast fitness is at most 0.5.

As to GGUCCGUUGGCGCAAUGGUAGCGCGUCUCCCUCCAAAGGAGAAGACUGCGGGUUCGAGUCCCGUACGGAACG [U2G U13C A21G U35A], the yeast fitness was at most 0.5.

In the case of GGUCCGUUGGCGUAAUGGUAACGCGACUCCCUCCUAAGGAGAAGACUGCGGGUUCGAGUCCCGUACGGAACG [U2G U26A], the yeast fitness turned out to be 0.828.

Take GGUCCGUUGGCGUAAUGGUAACGCGGCUCCCUCCUAAGGAGAAGACUGCGGGUUCGAGUCCCGUACGGAACG [U2G U26G]: the yeast fitness was 0.693.

Regarding GGUCCGUUGGCGUAAUGGUAACGCGUCUCCCUCCUAAGGAGAAGACUGCGGGUUCGAGCCCCGUACGGAACG [U2G U59C], the yeast fitness was 0.848.

For the variant GGUCCGUUGGCGUAAUGGUAACGCGUCUCCCUCCUAAGGAGAAGACUGCGGGUUCGAGACCCGUACGGAACG [U2G U59A], the yeast fitness was 0.851.

GGUCCGUUGGCGUAAUGGUAACGCGUCACCCUUCUAAGGAGAAGAGUGCGGGUUCGAGUCCCGUACGGAACG [U2G U28A C33U C46G]: the yeast fitness was at most 0.5.

On to GGUCCGGUGGCGUAACGGUAACGCGUCUCCCUCUUAAGGAGAAGACUGCGGGUUCGAGUCCCGUACGGAACG [U2G U7G U16C C34U], for which the yeast fitness is at most 0.5.

For GGUCCGUUGGCGUAAUGGUAACGCGACUCCCUCCUAAGGAGAAGACUGCGGAUUCGAGUCCCGUACGGAACG [U2G U26A G52A], the yeast fitness was at most 0.5.

On to GGUCCGUUGGCGUAAUGGUAACGCGUCUCCCUCCUAAGGAGAAGACUGCGGGAUCGAGUCCCGUACGGAACG [U2G U53A], for which the yeast fitness came to 0.532.

For GGUCCGUUGGCGUAAUGGCAACGCGUCUCCCUCCUAAGGAGAAGACUCCGGCUUCGAGUCCGGUACGGAACG [U2G U19C G48C G52C C62G], the yeast fitness is at most 0.5.

For GGUCCGUUGGCGUAAUGGUAACGCGACUCCCUCCUAAGGAGAAGACUGCGGGUACGAGUCCCGUACGGAACG [U2G U26A U54A], the yeast fitness was at most 0.5.

With GUACCGUUGGCGUACCGGUAACGCGUCUCCCUCCUAAGGAGAAGACUGCGGGUUCGAGUCCCGUAUGGAACG [U3A A15C U16C C66U], the yeast fitness is at most 0.5.

Take GGUCCGUUGGCGUAAUGGUAACGCGUCUCCCUCCUAAGGAGAAGACUGCGGGUUCGAGUCCCGCACGGAACG [U2G U64C]: the yeast fitness came out at 0.841.

With GGUCCGUUGGCGUAAUGGUAACGCGUCUCCCUCCAAAGGUGAAGACUGCGGGUUCGUGUCCCGUACGGAACG [U2G U35A A40U A57U], the yeast fitness is at most 0.5.
